pIC50: −log10 of the molar value.
Legend:
[1] = Plasma concentration upon oral dose at 50 mg/kg in mouse after 4 hours; format: ADME, organism-based; design: dose 50 mg/kg, route oral
How it was run: (§1)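 Nude mice received one oral dose of 50 mg/kg in a vehicle of 0.5% methylcellulose and 0.4% Tween 80. Plasma was sampled at 4 and 24 h and analyzed for the amount of parent compound remaining, reported in µg/mL.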

[2] = Plasma concentration upon oral dose at 50 mg/kg in mouse after 24 hours; format: ADME, organism-based; design: dose 50 mg/kg, route oral; how it was run: as §1
[3] = target: Proto-oncogene tyrosine-protein kinase Src (Homo sapiens, UniProt P12931); experiment: Inhibition of Src protein tyrosine kinase in LANCE format enzyme assay
K562 = experiment: cells; conditions: Homo sapiens

Sequence of Proto-oncogene tyrosine-protein kinase Src (P12931 2-536 limits assumed): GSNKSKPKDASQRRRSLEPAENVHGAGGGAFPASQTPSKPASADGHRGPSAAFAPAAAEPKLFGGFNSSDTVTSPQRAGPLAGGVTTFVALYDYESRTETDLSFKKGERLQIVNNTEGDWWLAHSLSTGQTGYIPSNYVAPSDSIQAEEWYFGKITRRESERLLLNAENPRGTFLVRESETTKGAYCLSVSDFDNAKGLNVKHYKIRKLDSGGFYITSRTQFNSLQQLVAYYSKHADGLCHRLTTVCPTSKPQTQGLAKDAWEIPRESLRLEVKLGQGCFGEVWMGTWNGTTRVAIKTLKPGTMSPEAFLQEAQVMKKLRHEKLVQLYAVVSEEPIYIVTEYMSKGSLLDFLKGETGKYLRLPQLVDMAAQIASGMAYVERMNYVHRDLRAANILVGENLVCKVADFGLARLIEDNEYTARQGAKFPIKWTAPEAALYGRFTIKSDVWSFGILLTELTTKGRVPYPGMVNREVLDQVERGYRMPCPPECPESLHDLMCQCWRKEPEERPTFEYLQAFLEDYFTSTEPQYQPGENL

| Structure (SMILES) | concentration at 4 h [1] | concentration at 24 h [2] | pIC50 [3] | pIC50 (K562) |
| --- | --- | --- | --- | --- |
| CN(C)Cc1ccc(-c2cc3ncc(C#N)c(Nc4ccc(Cl)cc4Cl)c3s2)cc1 | – | – | 7.28 | – |
| COc1cc(Nc2c(C#N)cnc3cc(-c4ccc(CN5CCCCC5)cc4)sc23)c(Cl)cc1Cl | – | – | 7.77 | – |
| COc1cc(Nc2c(C#N)cnc3cc(-c4ccc(N(C)C)cc4)sc23)c(Cl)cc1Cl | – | – | 6.96 | – |
| COc1cc(Nc2c(C#N)cnc3cc(-c4ccc(C(=O)N(C)C)cc4)sc23)c(Cl)cc1Cl | – | – | 7.64 | – |
| COc1cc(Nc2c(C#N)cnc3cc(OCCCN4CCN(C)CC4)c(OC)cc23)c(Cl)cc1Cl [BOSUTINIB] | – | – | – | 7.70 |
| CCCCNCc1ccc(-c2cc3ncc(C#N)c(Nc4cc(OC)c(Cl)cc4Cl)c3s2)cc1 | – | – | 7.96 | – |
| COc1cc(Nc2c(C#N)cnc3cc(-c4ccc(C(=O)N5CCN(C)CC5)cc4)sc23)c(Cl)cc1Cl | 1600 ng/mL | 59 ng/mL | 7.89 | – |
| COc1cc(Nc2c(C#N)cnc3cc(-c4ccc(CCN(C)C)cc4)sc23)c(Cl)cc1Cl | – | – | 8.06 | – |
| COc1cc(Nc2c(C#N)cnc3cc(-c4ccc(CN5CCNCC5)cc4)sc23)c(Cl)cc1Cl | 1100 ng/mL | 3 ng/mL | 8.14 | – |
| COc1cc(Nc2c(C#N)cnc3cc(-c4ccc(CN5CCSCC5)cc4)sc23)c(Cl)cc1Cl | – | – | 7.28 | – |
| CN1CCN(Cc2ccc(-c3cc4ncc(C#N)c(Nc5ccc(Oc6ccccc6)cc5)c4s3)cc2)CC1 | – | – | 6.85 | – |
| COc1cc(Nc2c(C#N)cnc3cc(-c4ccc(CN(C)C)cc4)sc23)c(Cl)cc1Cl | 200 ng/mL | 2 ng/mL | 8.04 | – |

Continued, values first:

| concentration at 4 h [1] | concentration at 24 h [2] | pIC50 [3] | pIC50 (K562) | Structure (SMILES) |
| --- | --- | --- | --- | --- |
| 1700 ng/mL | 69 ng/mL | 8.13 | – | COc1cc(Nc2c(C#N)cnc3cc(-c4ccc(CN5CCN(CCO)CC5)cc4)sc23)c(Cl)cc1Cl |
| – | – | 6.01 | – | CCOc1cc(Nc2c(C#N)cnc3cc(-c4ccc(CN5CCN(C)CC5)cc4)sc23)c(Cl)cc1Cl |
| – | – | 6.38 | – | COc1cc(Nc2c(C#N)cnc3cc(-c4ccsc4CN4CCN(C)CC4)sc23)c(Cl)cc1Cl |
| 2200 ng/mL | 400 ng/mL | – | 7.49 | COc1cc(Nc2c(C#N)cnc3cc(-c4ccc(CN5CCN(C)CC5)cc4)sc23)c(Cl)cc1Cl |
| 1000 ng/mL | 320 ng/mL | – | – | COc1cc(Nc2c(C#N)cnc3cc(-c4csc(CN5CCN(C)CC5)c4)sc23)c(Cl)cc1Cl |
| – | – | 7.17 | – | CN1CCN(Cc2cc(-c3cc4ncc(C#N)c(Nc5ccc(Cl)cc5Cl)c4s3)cs2)CC1 |
| – | – | 7.82 | – | COc1cc(Nc2c(C#N)cnc3cc(-c4ccc(CCN5CCN(C)CC5)cc4)sc23)c(Cl)cc1Cl |
| – | – | 8.09 | – | CCN1CCN(Cc2ccc(-c3cc4ncc(C#N)c(Nc5cc(OC)c(Cl)cc5Cl)c4s3)cc2)CC1 |
| – | – | 5.89 | – | CCOc1cc(Nc2c(C#N)cnc3cc(-c4csc(CN5CCN(C)CC5)c4)sc23)c(Cl)cc1Cl |

— ChEMBL document CHEMBL1144446, “Synthesis and Src kinase inhibitory activity of 2-phenyl- and 2-thienyl-7-phenylaminothieno[3,2-b]pyridine-6-carbonitriles” (J Med Chem, 2005)
